Assay results: PubChem BioAssay AID623962 (The Scripps Research Institute Molecular Screening Center, 2012)

System: Huh-7.5 HCV Rluc replicon, luciferase luminescence, 72 h
Assay: inhibition of HCV replicon replication, late-stage follow-up, orthogonal assay for HCV NS3 helicase inhibitor project, cell-based, luminescence, Renilla luciferase replicon (AID 623962)
Details: at 10 µM; active compounds read high
Procedure, shortened: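 Dosing: one concentration, 10 µM in 0.5% DMSO / Assay system: Huh-7.5 HCV Renilla luciferase replicon cells / Benchmarks: DMSO-treated cells as uninhibited reference / Signal: Renilla luciferase luminescence of lysed cells / Schedule: cell attachment 4-5 h, then compound exposure 72 h, 37 °C, 5% CO2 / Read-out basis: % replication inhibition versus DMSO-treated cells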

Cc1ccc2nc(-c3ccc4nc(-c5ccc(NC(=O)c6ccc(C(C)(C)C)cc6)cc5)sc4c3)sc2c1S(=O)(=O)O
inhibition: 51%

COc1ccc(C(=O)Nc2ccc(-c3nc4ccc(-c5nc6ccc(C)c(S(=O)(=O)O)c6s5)cc4s3)cc2)cc1
inhibition: 64%
